The sample as a whole holds a higher share of hits than the screen did.
IDH1 R132H inh: IDH1 R132H (human) inhibition; IDH1 R132H reductase, diaphorase/resazurin fluorescence, 60 min; 0.18% of 70,000 active; O75874; inhibition, % at 10 µM; AID 624101; in the data active = inhibition above about 34%; inconclusive = no clear call, values can overlap the other calls; inactive = below about 11%
GASC1 inh: blocks human GASC-1 (KDM4C) demethylase activity; Q9H3R0; GST-KDM4C 2-372, H3K9me3 peptide, LANCE TR-FRET; inhibition, % at 12.5 µM; 0.15% of 96,000 active; AID 720574;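 active = mean replicate inhibition above about 25%, with at least 55% of replicates also reaching it, limit read from the data, passing the limit was not always enough; inconclusive = only one of those two conditions met; inactive = neither condition met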
Target sequence (Q9H3R0 2-372 limits assumed): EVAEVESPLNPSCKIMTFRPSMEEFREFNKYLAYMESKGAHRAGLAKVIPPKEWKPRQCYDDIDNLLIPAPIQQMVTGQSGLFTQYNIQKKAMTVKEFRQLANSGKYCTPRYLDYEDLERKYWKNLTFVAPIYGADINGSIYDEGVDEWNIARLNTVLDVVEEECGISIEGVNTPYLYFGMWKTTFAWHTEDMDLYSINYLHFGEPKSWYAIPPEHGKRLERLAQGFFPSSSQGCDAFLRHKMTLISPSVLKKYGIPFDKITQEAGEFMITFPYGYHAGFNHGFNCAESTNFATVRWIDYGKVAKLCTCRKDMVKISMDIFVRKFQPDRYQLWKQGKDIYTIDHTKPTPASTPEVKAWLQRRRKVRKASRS
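reagent = H3K9me3 peptide substrate, Fe(II), 2-oxoglutarate | system = GST-tagged GASC-1 (JMJD2C) catalytic fragment, aa 2-372 | amount = enzyme final amount 10 nM | read-out = Fall in 671/618 emission ratio as inhibition | medium = HEPES buffer, pH 7.5, plus ascorbate | schedule = 30 min reaction, 60 min detection, RT | measured by = LANCE TR-FRET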
T cruzi growth-1: blocks T. cruzi growth in NIH3T3 culture | 5.9% of 77,000 active | inhibition, % at 8.34 µM | AID 624255 | T. cruzi beta-gal in NIH3T3, GalScreen luminescence, 90 h;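 active = mean inhibition above about 93%, with at least 55% of replicates each passing it, limit read from the data, passing the limit was not always enough; inconclusive = only one of those two conditions holds; inactive = neither condition holds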
T cruzi growth-2: blocks T. cruzi growth in NIH3T3 host cells | shares compounds with T cruzi growth-1 | T. cruzi beta-gal in NIH3T3, GalScreen luminescence, 90 h | inhibition, % at 8.35 µM | 72% of 5,600 active | AID 651739;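 active = mean replicate inhibition above about 95% and at least 55% of replicates individually reaching it, limit read from the data; inconclusive = only one of the two criteria is met; inactive = neither criterion is met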
T cruzi growth-3: blocks T. cruzi growth in NIH3T3 host cells | shares compounds with T cruzi growth-1 | T. cruzi beta-gal in NIH3T3, GalScreen luminescence, 90 h | inhibition, % at 2.09 µM | 21% of 5,600 active;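 active = mean inhibition above about 95%, with at least 55% of replicates also reaching it, limit read from the data; inconclusive = meets just one of the two conditions; inactive = meets neither condition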
NIH3T3 tox: cytotoxicity in mouse NIH/3T3 fibroblasts. shares compounds with T cruzi growth-1. NIH/3T3 viability, CellTiter-Glo ATP luminescence, 90 h. cytotoxicity (signal decrease), % at 8.35 µM. 14% of 5,600 active. AID 651742;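 active = mean signal decrease across replicates above about 35% based on untreated-well scatter, with enough replicates individually passing, limit read from the data; inconclusive = no rule stated though some were filed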
NIH3T3 tox 2: NIH/3T3 (mouse) viability loss. inhibition, % at 24.9 µM. AID 651744. 56% of 5,600 active. shares compounds with T cruzi growth-1. NIH/3T3 viability, CellTiter-Glo ATP luminescence, 90 h;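 active = mean loss of cell viability signal at or above a set limit, and enough replicates individually reaching it; inconclusive = meets only the mean limit or only the replicate share; inactive = meets neither condition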
Hits are given with their value; . = inactive; ? = inconclusive; / = no result given; ! = not active in a repeat.

SMILES	IDH1 R132H inh	GASC1 inh	T cruzi growth-1	T cruzi growth-2	T cruzi growth-3	NIH3T3 tox	NIH3T3 tox 2
C[C@H]1CCCCO[C@H](CN(C)S(=O)(=O)c2ccccc2)[C@@H](C)CN([C@@H](C)CO)C(=O)c2cc(NC(=O)Nc3ccc(F)cc3)ccc2O1	/	.	106.4	110.0	.	.	.
C[C@@H]1CCCCO[C@@H](CN(C)Cc2ccc(C(F)(F)F)cc2)[C@H](C)CN([C@H](C)CO)C(=O)c2cc(NC(=O)c3ccccc3)ccc2O1	.	.	.	/	/	/	/
COc1cccc(N(CC(=O)Nc2cc(C(F)(F)F)ccc2Cl)S(C)(=O)=O)c1	.	/	/	/	/	/	/
CC1(C)[C@H]2CC=C(/C=N\NC(=O)CCCCCCC(=O)Nc3ccccc3O)[C@@H]1C2	.	/	/	/	/	/	/
C[C@@H]1CN([C@@H](C)CO)C(=O)c2cc(NS(C)(=O)=O)ccc2O[C@H]1CN(C)C(=O)Nc1ccccc1	.	.	/	/	/	/	/
COc1ccc(CN(C)C[C@H]2OCCCC[C@H](C)Oc3ccc(NC(=O)Nc4ccc(OC)cc4)cc3C(=O)N([C@@H](C)CO)C[C@@H]2C)cc1	.	.	110	112	.	.	104
Cc1ccccc1S(=O)(=O)N1CC[C@@H]2[C@@H](CO)Nc3ccc(-c4cccc(F)c4)cc3[C@@H]21	/	.	98	104	112	59	106
C[C@@H]1CN([C@H](C)CO)C(=O)c2cc(NC(=O)Nc3ccc(C(F)(F)F)cc3)ccc2O[C@@H](C)CCCCO[C@@H]1CN(C)C(=O)NC1CCCCC1	/	.	.	/	/	/	/
C[C@@H]1CCCCO[C@H](CN(C)C(=O)C2CCCCC2)[C@@H](C)CN([C@H](C)CO)C(=O)c2cc(NS(=O)(=O)c3ccc(Cl)cc3)ccc2O1	/	.	.	/	/	/	/
Cc1ccc(-c2cnc3c(c2)C(=O)N([C@@H](C)CO)C[C@H](C)[C@@H](CN(C)C)O3)cc1	.	.	.	/	/	/	/
O=C(C[C@@H]1CC[C@H]2[C@@H](COC[C@@H](O)CN2S(=O)(=O)c2cccc(Cl)c2)O1)Nc1ccccc1	/	.	.	/	/	/	/
CC(C)NC(=O)Nc1ccc2c(c1)C(=O)N([C@H](C)CO)C[C@H](C)[C@H](CN(C)C(=O)Nc1ccccc1)O2	.	.	.	/	/	/	/
CO[C@@H]1CN(C)C(=O)c2cc(NC(=O)C3CC3)ccc2OC[C@@H](C)N(Cc2cccc(F)c2)C[C@@H]1C	.	.	.	/	/	/	/
C/C=C/c1ccc2c(c1)O[C@@H](CN(C)C(=O)Nc1ccc(C(F)(F)F)cc1)[C@H](C)CN([C@@H](C)CO)S2(=O)=O	.	.	108.3	97.4	?	.	102.1
COc1ccc(C#Cc2cnc3c(c2)C(=O)N([C@@H](C)CO)C[C@@H](C)[C@H](CN(C)C(=O)Nc2cccc(OC)c2)O3)cc1	/	.	?	110	.	.	.
C[C@@H]1CN([C@@H](C)CO)C(=O)c2cc(-c3cccc(C#N)c3)cnc2O[C@@H]1CN(C)C(=O)C1CCOCC1	.	.	.	/	/	/	/
Cc1ccc(S(=O)(=O)N(C)C[C@@H]2Oc3ncc(C#CCC(C)C)cc3C(=O)N([C@H](C)CO)C[C@H]2C)cc1	/	.	121.6!	103.5	.	.	85.1
COc1ccccc1-c1coc2cc(OC)c(OC)c(OC)c2c1=O	.	/	/	/	/	/	/
COc1ccc(C#Cc2cnc3c(c2)C(=O)N([C@H](C)CO)C[C@H](C)[C@H](CN(C)C(=O)Nc2cccc(OC)c2)O3)cc1	/	.	.	/	/	/	/
C[C@H](CO)N1C[C@H](C)[C@H](CN(C)C(=O)Nc2cccc3ccccc23)OCCCC[C@H](C)Oc2ccc(NC(=O)Nc3ccccc3)cc2C1=O	/	.	.	/	/	/	/
O=C(C[C@H]1CC[C@H]2[C@@H](COC[C@H](O)CN2C(=O)c2ccccc2)O1)NCCCN1CCOCC1	/	.	.	/	/	/	/
C[C@@H]1CCCCO[C@H](CN(C)C(=O)Cc2ccccc2)[C@@H](C)CN([C@@H](C)CO)C(=O)c2cc(NC(=O)Nc3ccc4c(c3)OCO4)ccc2O1	/	.	?	109	.	.	.
C[C@H](CO)N1C[C@H](C)[C@H](CN(C)C(=O)Nc2ccccc2F)Oc2cc(-c3cccc(C#N)c3)ccc2S1(=O)=O	/	.	.	/	/	/	/
COc1ccccc1C#Cc1ccc([C@@H]2[C@@H](CO)N3CCCCN(C(=O)C4CCC4)C[C@@H]23)cc1	/	.	.	/	/	/	/
COc1ccc(CN(C)C[C@@H]2OCCCC[C@@H](C)Oc3ccc(NC(=O)Nc4ccc5c(c4)OCO5)cc3C(=O)N([C@H](C)CO)C[C@@H]2C)cc1	/	.	102	111	.	.	.
SMILES	IDH1 R132H inh	GASC1 inh	T cruzi growth-1	T cruzi growth-2	T cruzi growth-3	NIH3T3 tox	NIH3T3 tox 2
CCCNC(=O)N1C[C@H](C)[C@@H](OC)CN(C)C(=O)c2ccc(NS(=O)(=O)CC(F)(F)F)cc2OC[C@H]1C	.	.	.	/	/	/	/
C[C@@H]1CCCCO[C@@H](CN(C)C(=O)C2CCCCC2)[C@@H](C)CN([C@H](C)CO)C(=O)c2cc(N(C)C)ccc2O1	.	.	.	/	/	/	/
COc1ccccc1-c1ccc([C@H]2[C@@H](C#N)N(C(=O)C3CC3)[C@H]2CO)cc1	/	.	99	.	.	.	.
Cc1cccc(S(=O)(=O)N2C[C@@H]3[C@H](c4ccccc42)[C@H](CO)N3CC2CCCC2)c1	/	.	98	104	.	.	99
CO[C@H]1CN(C)C(=O)c2ccc(NC(=O)CC(F)(F)F)cc2OC[C@H](C)N(C(=O)C2CCCCC2)C[C@@H]1C	/	.	/	/	/	/	/
CN(C)CC#Cc1ccc([C@@H]2[C@@H](CO)N3CCCCN(S(=O)(=O)c4ccccc4)C[C@@H]23)cc1	/	32	.	/	/	/	/
Cc1noc(C)c1NC(=O)Nc1ccc2c(c1)C(=O)N([C@H](C)CO)C[C@H](C)[C@@H](CN(C)C(=O)c1ccccc1)OCCCC[C@@H](C)O2	/	.	.	/	/	/	/
Cc1ccc(S(=O)(=O)N(C)C[C@@H]2Oc3ccc(NC(=O)NC(C)C)cc3C(=O)N([C@@H](C)CO)C[C@H]2C)cc1	.	.	.	/	/	/	/
C[C@H](CO)N1C[C@H](C)[C@@H](CN(C)S(=O)(=O)c2ccccc2)Oc2ncc(C#CC3CCCCC3)cc2C1=O	.	.	107.5	106.1	.	.	85.4
C/C=C/c1ccc2c(c1)O[C@H](CN(C)C(=O)c1ccccc1)[C@@H](C)CN([C@@H](C)CO)S2(=O)=O	.	.	/	/	/	/	/
C[C@H]1CN([C@@H](C)CO)S(=O)(=O)c2ccc(-c3cccc(F)c3)cc2O[C@@H]1CN(C)S(C)(=O)=O	.	.	.	/	/	/	/
C[C@@H]1CN([C@@H](C)CO)C(=O)c2cc(NS(=O)(=O)c3ccc(Cl)cc3)ccc2O[C@H]1CN(C)Cc1ccc(-c2ccccc2)cc1	/	.	109.4	105.6	.	.	104.2

Screens (PubChem BioAssay)
